In ChEMBL document CHEMBL1143389, “Synthesis, structure and antibacterial activity of new 2-(1-(2-(substituted-phenyl)-5-methyloxazol-4-yl)-3-(2-substitued-phenyl)-4,5-dihydro-1H-pyrazol-5-yl)-7-substitued-1,2,3,4-tetrahydroisoquinoline derivatives” (Bioorg Med Chem, 2009):
≈ marks a conversion by molar mass, not a printed value.

Tests used:
[1] = tested on: Bacillus subtilis; assay: Antimicrobial activity against Bacillus subtilis ATCC 6633 after 24 hrs by MTT assay; assay type: functional; conditions: ATCC 6633, 24 h
Method in brief: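 Mueller-Hinton medium (casein hydrolysate, soluble starch, beef extract). Compounds were serially diluted in DMSO in medium, with an inoculum of about 10⁵ cfu/mL, and incubated at 37 °C for 24 h. MIC was read visually. MTT (2 mg/mL in PBS, pH 7.4) was then added for 4–5 h at room temperature. Dye was extracted with isopropanol containing 5% 1 mol/L HCl for 12 h, and OD was read at 550 nm.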

[2] = tested on: Escherichia coli; assay: Antimicrobial activity against Escherichia coli after 24 hrs by MTT assay
[3] = tested on: Staphylococcus aureus; assay: Antimicrobial activity against Staphylococcus aureus ATCC 6538 after 24 hrs by MTT assay; conditions: ATCC 6538, 24 h
[4] = tested on: Pseudomonas fluorescens; assay: Antimicrobial activity against Pseudomonas fluorescens ATCC 13525 after 24 hrs by MTT assay; conditions: ATCC 13525, 24 h
[5] = target: DNA gyrase (Staphylococcus aureus, UniProt P0A0K8+P20831); assay: Inhibition of Staphylococcus aureus DNA gyrase; assay type: protein-complex assay
[6] = Inhibition of Bacillus subtilis DNA gyrase
Method in brief: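 Gyrase purified from B. subtilis cells at 0–4 °C. Cells were lysed with lysozyme in HEPES-KOH pH 8.0/sucrose/Mg acetate/DTT/PMSF for 2.5 h, then treated with KCl–Brij. The cleared lysate at 0.2 M KCl went onto a column, eluted with ATP–Mg acetate–KCl, then high KCl, then urea, and was dialyzed to 0.05 M KCl. The read-out was DNA supercoiling activity.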

Chain of DNA gyrase (P0A0K8 whole entry): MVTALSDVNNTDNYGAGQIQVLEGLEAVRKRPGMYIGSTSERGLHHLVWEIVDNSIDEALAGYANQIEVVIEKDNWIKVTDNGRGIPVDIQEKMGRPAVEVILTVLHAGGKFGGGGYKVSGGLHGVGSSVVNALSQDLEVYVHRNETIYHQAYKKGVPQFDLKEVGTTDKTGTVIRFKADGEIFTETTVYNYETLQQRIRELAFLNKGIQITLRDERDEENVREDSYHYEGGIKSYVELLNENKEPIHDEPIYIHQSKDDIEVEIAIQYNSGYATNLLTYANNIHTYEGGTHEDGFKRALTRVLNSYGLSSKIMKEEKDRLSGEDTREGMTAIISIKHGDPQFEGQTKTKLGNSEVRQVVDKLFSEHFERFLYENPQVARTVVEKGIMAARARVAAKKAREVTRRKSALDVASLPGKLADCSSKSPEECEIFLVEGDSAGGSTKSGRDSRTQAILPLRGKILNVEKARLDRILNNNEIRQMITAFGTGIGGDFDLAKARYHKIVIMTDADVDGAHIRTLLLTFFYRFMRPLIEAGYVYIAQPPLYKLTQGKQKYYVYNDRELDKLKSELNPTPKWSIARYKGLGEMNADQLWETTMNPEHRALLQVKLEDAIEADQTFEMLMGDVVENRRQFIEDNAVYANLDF
Chain of DNA gyrase (P20831 whole entry): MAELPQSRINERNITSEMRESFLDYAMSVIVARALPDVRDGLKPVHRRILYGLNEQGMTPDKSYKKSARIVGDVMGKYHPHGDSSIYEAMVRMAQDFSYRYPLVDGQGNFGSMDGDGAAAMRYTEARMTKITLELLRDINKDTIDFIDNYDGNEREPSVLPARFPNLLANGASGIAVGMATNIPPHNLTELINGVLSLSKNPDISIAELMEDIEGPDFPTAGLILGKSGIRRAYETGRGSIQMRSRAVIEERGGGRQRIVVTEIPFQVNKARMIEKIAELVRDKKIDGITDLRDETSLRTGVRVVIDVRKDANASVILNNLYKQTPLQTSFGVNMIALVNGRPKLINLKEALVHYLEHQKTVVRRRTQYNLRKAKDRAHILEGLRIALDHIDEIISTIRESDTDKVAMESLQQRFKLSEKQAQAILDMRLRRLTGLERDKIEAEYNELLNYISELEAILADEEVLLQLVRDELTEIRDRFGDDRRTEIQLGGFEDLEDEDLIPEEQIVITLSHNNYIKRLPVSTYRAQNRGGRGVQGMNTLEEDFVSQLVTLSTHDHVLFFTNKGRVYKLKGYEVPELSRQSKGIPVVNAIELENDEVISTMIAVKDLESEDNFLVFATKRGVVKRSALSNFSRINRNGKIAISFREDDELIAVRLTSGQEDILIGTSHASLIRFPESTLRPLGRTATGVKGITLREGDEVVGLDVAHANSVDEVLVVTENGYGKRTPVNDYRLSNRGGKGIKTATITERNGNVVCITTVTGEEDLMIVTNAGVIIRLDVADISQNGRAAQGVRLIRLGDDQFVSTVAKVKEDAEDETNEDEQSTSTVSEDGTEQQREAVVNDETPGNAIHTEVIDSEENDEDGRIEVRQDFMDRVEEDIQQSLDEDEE

Cc1oc(-c2ccc(F)cc2F)nc1N1N=C(c2ccccc2)CC1N1CCc2ccccc2C1 (configuration not stated)
MIC [1]: 12.5 µg/mL (≈ 26.6 µM) | MIC [2]: 12.5 µg/mL (≈ 26.6 µM) | MIC [3]: 12.5 µg/mL (≈ 26.6 µM) | MIC [4]: 50 µg/mL (≈ 106 µM)

Cc1oc(-c2ccccc2F)nc1N1N=C(c2ccc(Cl)cc2Cl)CC1N1CCc2ccccc2C1 (configuration not stated)
MIC [1]: 3.12 µg/mL (≈ 5.99 µM) | IC50 [5]: 10.5 µM | IC50 [6]: 1 µg/mL (≈ 1.92 µM) | MIC [2]: 50 µg/mL (≈ 95.9 µM) | MIC [3]: 3.12 µg/mL (≈ 5.99 µM) | MIC [4]: > 50 µg/mL

C=Cc1ccccc1-c1nc(N2N=C(c3ccccc3C(F)(F)F)CC2N2CCc3ccccc3C2)c(C)o1 (configuration not stated)
MIC [1]: 12.5 µg/mL (≈ 23.6 µM) | MIC [2]: > 50 µg/mL | MIC [3]: 12.5 µg/mL (≈ 23.6 µM) | MIC [4]: 50 µg/mL (≈ 94.6 µM)

COc1ccc2c(c1)CN(C1CC(c3ccccc3F)=NN1c1nc(-c3ccccc3F)oc1C)CC2 (configuration not stated)
MIC [1]: 12.5 µg/mL (≈ 25 µM) | IC50 [5]: 7.99 µM | IC50 [6]: > 125 µg/mL | MIC [2]: 50 µg/mL (≈ 99.9 µM) | MIC [3]: 50 µg/mL (≈ 99.9 µM) | MIC [4]: 12.5 µg/mL (≈ 25 µM)

Cc1oc(-c2ccc(F)cc2F)nc1N1N=C(c2ccccc2C(F)(F)F)CC1N1CCc2ccccc2C1 (configuration not stated)
MIC [1]: 12.5 µg/mL (≈ 23.2 µM) | MIC [2]: 25 µg/mL (≈ 46.4 µM) | MIC [3]: 6.25 µg/mL (≈ 11.6 µM) | MIC [4]: 12.5 µg/mL (≈ 23.2 µM)

COc1ccc2c(c1)CN(C1CC(c3ccccc3)=NN1c1nc(-c3ccccc3F)oc1C)CC2 (configuration not stated)
MIC [1]: 25 µg/mL (≈ 51.8 µM) | MIC [2]: > 50 µg/mL | MIC [3]: 25 µg/mL (≈ 51.8 µM) | MIC [4]: > 50 µg/mL

COc1ccc2c(c1)CN(C1CC(c3ccc(-c4ccco4)cc3)=NN1c1nc(-c3ccccc3F)oc1C)CC2 (configuration not stated)
MIC [1]: 1.56 µg/mL (≈ 2.85 µM) | MIC [2]: 25 µg/mL (≈ 45.6 µM) | MIC [3]: 1.56 µg/mL (≈ 2.85 µM) | MIC [4]: > 50 µg/mL

Cc1oc(-c2ccc(F)cc2F)nc1N1N=C(c2ccc(-c3ccco3)cc2)CC1N1CCc2ccccc2C1 (configuration not stated)
MIC [1]: 0.39 µg/mL (≈ 0.727 µM) | IC50 [5]: 0.233 µM | IC50 [6]: 0.25 µg/mL (≈ 0.466 µM) | MIC [2]: > 50 µg/mL | MIC [3]: 1.56 µg/mL (≈ 2.91 µM) | MIC [4]: 25 µg/mL (≈ 46.6 µM)

COc1ccc2c(c1)CN(C1CC(c3ccc(Cl)cc3Cl)=NN1c1nc(-c3ccccc3C(F)(F)F)oc1C)CC2 (configuration not stated)
MIC [1]: 3.12 µg/mL (≈ 5.2 µM) | MIC [2]: > 50 µg/mL | MIC [3]: 1.56 µg/mL (≈ 2.6 µM) | MIC [4]: > 50 µg/mL

Cc1oc(-c2ccc(F)cc2F)nc1N1N=C(c2ccccc2F)CC1N1CCc2ccccc2C1 (configuration not stated)
MIC [1]: 25 µg/mL (≈ 51.2 µM) | MIC [2]: 25 µg/mL (≈ 51.2 µM) | MIC [3]: 6.25 µg/mL (≈ 12.8 µM) | MIC [4]: 25 µg/mL (≈ 51.2 µM)

C=Cc1ccccc1-c1nc(N2N=C(c3ccc(-c4ccco4)cc3)CC2N2CCc3ccc(OC)cc3C2)c(C)o1 (configuration not stated)
MIC [1]: 3.12 µg/mL (≈ 5.61 µM) | MIC [2]: > 50 µg/mL | MIC [3]: 3.12 µg/mL (≈ 5.61 µM) | MIC [4]: 25 µg/mL (≈ 44.9 µM)

COc1ccc2c(c1)CN(C1CC(c3ccc(-c4ccco4)cc3)=NN1c1nc(-c3ccccc3C(F)(F)F)oc1C)CC2 (configuration not stated)
MIC [1]: 1.56 µg/mL (≈ 2.61 µM) | IC50 [5]: 0.418 µM | IC50 [6]: 0.25 µg/mL (≈ 0.418 µM) | MIC [2]: 50 µg/mL (≈ 83.5 µM) | MIC [3]: 1.56 µg/mL (≈ 2.61 µM) | MIC [4]: 25 µg/mL (≈ 41.8 µM)

C=Cc1ccccc1-c1nc(N2N=C(c3ccccc3F)CC2N2CCc3ccc(OC)cc3C2)c(C)o1 (configuration not stated)
MIC [1]: 12.5 µg/mL (≈ 24.6 µM) | MIC [2]: 50 µg/mL (≈ 98.3 µM) | MIC [3]: 50 µg/mL (≈ 98.3 µM) | MIC [4]: 50 µg/mL (≈ 98.3 µM)

Cc1oc(-c2ccccc2F)nc1N1N=C(c2ccccc2)CC1N1CCc2ccccc2C1 (configuration not stated)
MIC [1]: 25 µg/mL (≈ 55.2 µM) | MIC [2]: 6.25 µg/mL (≈ 13.8 µM) | MIC [3]: 6.25 µg/mL (≈ 13.8 µM) | MIC [4]: 12.5 µg/mL (≈ 27.6 µM)

Cc1oc(-c2ccccc2C(F)(F)F)nc1N1N=C(c2ccccc2)CC1N1CCc2ccccc2C1 (configuration not stated)
MIC [1]: 12.5 µg/mL (≈ 24.9 µM) | MIC [2]: 50 µg/mL (≈ 99.5 µM) | MIC [3]: 25 µg/mL (≈ 49.7 µM) | MIC [4]: 50 µg/mL (≈ 99.5 µM)

C=Cc1ccccc1-c1nc(N2N=C(c3ccccc3)CC2N2CCc3ccccc3C2)c(C)o1 (configuration not stated)
MIC [1]: 12.5 µg/mL (≈ 27.1 µM) | MIC [2]: 12.5 µg/mL (≈ 27.1 µM) | MIC [3]: 12.5 µg/mL (≈ 27.1 µM) | MIC [4]: 12.5 µg/mL (≈ 27.1 µM)

COc1ccc2c(c1)CN(C1CC(c3ccccc3F)=NN1c1nc(-c3ccccc3C(F)(F)F)oc1C)CC2 (configuration not stated)
MIC [1]: 25 µg/mL (≈ 45.4 µM) | MIC [2]: 50 µg/mL (≈ 90.8 µM) | MIC [3]: 25 µg/mL (≈ 45.4 µM) | MIC [4]: 25 µg/mL (≈ 45.4 µM)

COc1ccc2c(c1)CN(C1CC(c3ccccc3)=NN1c1nc(-c3ccccc3C(F)(F)F)oc1C)CC2 (configuration not stated)
MIC [1]: 12.5 µg/mL (≈ 23.5 µM) | MIC [2]: 50 µg/mL (≈ 93.9 µM) | MIC [3]: 25 µg/mL (≈ 46.9 µM) | MIC [4]: > 50 µg/mL

Cc1oc(-c2ccccc2C(F)(F)F)nc1N1N=C(c2ccc(Cl)cc2Cl)CC1N1CCc2ccccc2C1 (configuration not stated)
MIC [1]: 3.12 µg/mL (≈ 5.47 µM) | MIC [2]: > 50 µg/mL | MIC [3]: 3.12 µg/mL (≈ 5.47 µM) | MIC [4]: > 50 µg/mL

NC[C@H]1O[C@H](O[C@H]2[C@H](O)[C@@H](O[C@H]3O[C@H](CO)[C@@H](O)[C@H](N)[C@H]3O)[C@H](N)C[C@@H]2N)[C@H](O)[C@@H](O)[C@@H]1O [KANAMYCIN]
MIC [1]: 0.39 µg/mL (≈ 0.805 µM) | MIC [2]: 3.12 µg/mL (≈ 6.45 µM) | MIC [3]: 1.56 µg/mL (≈ 3.22 µM) | MIC [4]: 3.12 µg/mL (≈ 6.45 µM)

COc1ccc2c(c1)CN(C1CC(c3ccccc3)=NN1c1nc(-c3ccc(F)cc3F)oc1C)CC2 (configuration not stated)
MIC [1]: 6.25 µg/mL (≈ 12.5 µM) | MIC [2]: 50 µg/mL (≈ 99.9 µM) | MIC [3]: 6.25 µg/mL (≈ 12.5 µM) | MIC [4]: 25 µg/mL (≈ 49.9 µM)
